Phagocytosis inh: blocks phagocytosis by macrophages | AID 1029 | hit rate 0.07% among 110,000 | inhibition, % at 5 µM | J774A.1 macrophage IgG-bead phagocytosis, imaging;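 active = inhibition above the mean of the plate negative controls plus 5 SD, cut at about 13% in these data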;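 note: phagocytic index as fraction of beads internalized from green versus red external bead signal; plate controls were DMSO negative control for no effect and cytochalasin-D positive control for full effect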
Measles CPE: protection of cells from measles virus; AID 841; hit rate 1.5% among 140,000; Measles virus-infected cells, CPE protection, absorbance; protection (pct of control), % at 4 µM; in the data active = protection mostly above about 24%, no sharp cut-off; inactive = mostly below about 26%
RAM inhibit: yeast RAM network inhibition. S. cerevisiae dse1pr::URA3 reporter, 5-FOA growth OD615, 2 d; analog-sensitive cbk1-as2 kinase mutant strain. inhibition, % at 50 µM. hit rate 1.8% among 190,000. AID 868;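 active = inhibition above a set limit, 3 SD over mean compound inhibition, cut at about 8.4% in these data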;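 note: 0% = DMSO-only wells with no growth and 100% = 10 µM 1-NA-PP1 full growth; inhibition rescues growth on 5-FOA so higher OD means more RAM inhibition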
Yeast lifespan up: yeast lifespan extension. S. cerevisiae growth with nicotinamide, OD615; deaD strain in restrictive glucose medium. inhibition of the nicotinamide effect, % at 10 µM. hit rate 0.68% among 130,000. AID 775;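 active = inhibition above a set limit, placed 3 SD over the median of all compounds, cut at about 26% in these data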;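 note: 0% = nicotinamide-treated wells and 100% = cells grown without nicotinamide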
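Assay system: DeaD-strain S. cerevisiae. Medium: CSMM-D glucose medium, restrictive. Reagent: nicotinamide, 1.5 mM, co-present with compound. Compound: 10 µM single point, 0.25% DMSO. Schedule: culture preincubation 4 h, compound exposure 48 h, both 30 °C. Detection: absorbance at 615 nm.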
BB579 growth dn: yeast BB579 growth reduction in restrictive medium; S. cerevisiae BB579 growth, OD615, 48 h; inhibition, % at 10 µM; hit rate 0.51% among 140,000;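 active = inhibition above a set limit, 3 SD over the mean compound inhibition, cut at about 44% in these data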
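Material: Saccharomyces cerevisiae DeaD strain BB579, replicative lifespan model yeast; buffer or medium: CSMM-D restrictive synthetic medium containing dextrose (glucose); compound: 10 µM single dose, DMSO 0.25%; timing: 48 h compound exposure at 30 °C after 4 h preincubation; signal: turbidity as optical density at 615 nm; benchmarks: positive control amphotericin B 10 µg/mL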
Starred values were filed as active, the others as inactive; x = not tested or not shown. Only some compounds are listed: those with a hit (about 3.6% of all), similar ones and a draw of the others.

SMILES | Phagocytosis inh | Measles CPE | RAM inhibit | Yeast lifespan up | BB579 growth dn
Cc1ccccc1OCC(=O)NNC(=S)NC(=O)c1ccccc1[N+](=O)[O-] | x | 29 | 1 | 1 | -36
COc1ccccc1NC(=O)COC(=O)c1ccccc1OCC(=O)Nc1ccc(SC(F)F)cc1 | 0 | 6 | 3 | -2 | -66
O=C(Nc1cc(C(F)(F)F)ccc1N1CCOCC1)c1ccccc1 | -1 | 0 | 1 | -11 | -20
C=CCN1C(c2ccccc2)=CS/C1=C(/C#N)c1nnc(N2CCOCC2)n1-c1ccccc1 | -2 | 52* | 1 | 1 | -12
CC1=NN(/C(=N\c2nnc(C)s2)Nc2ccc(C(C)(C)C)cc2)[C@H](c2ccc(C)cc2)S1 | x | 9 | 1 | x | -80
CC(C)CN(C)Cc1c(C(=O)N2CCc3ccccc3C2)nc2ccc(Cl)cn12 | x | x | -1 | x | x
O=S(=O)(c1ccccc1)N(CC(O)Cn1c2ccccc2c2ccccc21)c1ccccc1 (stereo not given) | 0 | 13 | 4 | -6 | -31
CCCc1cc(C(=O)NC2CCCCC2)no1 | 2 | -2 | 0 | 0 | 43*
O=C(CSc1nnc(C2CC2)n1-c1ccccc1)Nc1ccc(N2CCOCC2)cc1 | 0 | 39* | 0 | -11 | -12
COC(=O)c1cc(=O)n(CCc2ccccc2F)c(=Nc2ccc(F)c(Cl)c2)s1 | 0 | 6 | 10* | 6 | -22
Cc1ccc(-c2cc(C(=O)O)n(-c3ccc(S(N)(=O)=O)cc3)n2)cc1 | x | x | 2 | x | x
Cc1cc(C)cc(N2C(=O)C3CC=CCC3C2=O)c1 (stereo not given) | 0 | 44* | 0 | -16 | -16
Cc1cc(Cl)ccc1Oc1nccc(N(C)C)c1C#N | x | 76* | 3 | -13 | 1
CCCCOc1ccc(S(=O)(=O)NNC(=O)c2cc3ccccc3o2)cc1 | -11 | 5 | 10* | 2 | -24
O=C(NC1CCCC1)C(c1ccccn1)N(C(=O)c1csnn1)C1CCCCC1 (stereo not given) | x | 3 | 1 | x | 14
CC1CCN(c2nc(-c3ccccc3)cc(C(F)(F)F)n2)CC1 | x | 17 | 7 | -8 | -68
CN(C)S(=O)(=O)c1ccc(N2CCCC2)c(C(=O)Nc2nc(-c3ccc(F)cc3)cs2)c1 | -7 | 4 | 7 | 2 | 0
COc1ccc(-c2nnc3c4ccccc4c(C)nn23)cc1 | 2 | 4 | 1 | -5 | 49*
CC1(C)C2CCC(C2)C1(C)NC(=O)CNC1CCCCC1 (stereo not given) | x | x | 1 | x | x
CC(=O)c1ccc(NC(=O)C2C3C=CC(C3=C(c3ccccc3)c3ccccc3)C2C(=O)O)cc1 (stereo not given) | x | x | 10* | x | x
CCCN(CCC)C(=O)CC(c1ccccc1)c1ccc(C)cc1O (stereo not given) | 0 | 26 | 0 | -3 | -19
O=C(O)C1CCN(C(=O)Cc2ccccc2)CC1 | x | x | 1 | x | x
O=C(O)CCCCNS(=O)(=O)/C=C/c1ccccc1 | x | x | -1 | x | x
O=C(/C=C/c1ccccc1)c1ccccc1 | x | 14 | 0 | -2 | -23
Cc1nc(C(F)(F)F)nc(Nc2ccc(N=Nc3ccccc3)cc2)c1C#N | -9 | 27 | 3 | 2 | -29
SMILES | Phagocytosis inh | Measles CPE | RAM inhibit | Yeast lifespan up | BB579 growth dn
O=C(OCn1ncc(Cl)c(Cl)c1=O)c1ccccc1Cl | x | 2 | -1 | -16 | 66*
COc1cccc(C(=O)Nc2ccc(S(=O)(=O)NCc3ccco3)cc2)c1 | -1 | 4 | 3 | -3 | -19
COc1ccc([N+](=O)[O-])cc1NC(=O)CSCc1ccccc1C | x | 3 | 8.6* | 1 | -54
Cc1cc[n+](CC(=O)c2cc3ccccc3oc2=O)cc1 | 3 | 11 | 0 | 29* | -2
CNC(=O)NC(=O)C(C)OC(=O)c1cc2c(s1)CCCCC2 (stereo not given) | -11 | 29* | 0 | -7 | -10
COc1ccc(NC(=O)C2CC(c3ccc(OC)c(OC)c3)=NO2)cc1OC (stereo not given) | x | 26 | 1 | -9 | -46
NC(=O)c1nn(-c2ccc(Cl)cc2Cl)c(=O)cc1O | x | x | 2 | x | x
N#Cc1cc(C(=O)c2ccccc2O)cn(-c2nccs2)c1=O | -2 | 3 | 3 | 16 | -32
CCCNC(=O)C(Sc1ccccc1)c1ccccc1 (stereo not given) | -5 | 25 | 3 | 2 | -30
Cc1cc(Cl)ccc1N=C1N=C(N)c2ccccc21 | -11 | x | 8.9* | -4 | -26
